This passage reports inhibition of growth, IC50 and inhibition results from ChEMBL document CHEMBL4028913, “Discovery of Novel Potent VEGFR-2 Inhibitors Exerting Significant Antiproliferative Activity against Cancer Cell Lines” (J Med Chem, 2018).

Molecules are shown by their SMILES. Active and inactive are the calls of the source. The rule behind the calls is not given here. A value given as a limit tells only on which side of the number the result lay.

The subject of test [1] is MDA-MB-435. In words: Growth inhibition of human MDA-MB-435 cells at 10 uM after 72 hrs by CellTiter-Glo assay relative to control. The test is classed as functional. The settings on record: MDA-MB-435, 72 h, read-out: GI. In short, it runs like this: (§1)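 Cells in exponential phase seeded at 2000–4000 cells/well, then exposed 72 h at 37 °C, 5% CO2 with 0.1% final DMSO. Single-point screen at 10 μM final. […] Read-out was CellTiter-Glo luminescence.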

In another test the test system is A-431. In words: Growth inhibition of human A431 cells at 10 uM after 72 hrs by CellTiter-Glo assay relative to control. The test is classed as functional. Particulars: A-431, 72 h, read-out: GI. The method, boiled down:
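A431 cells seeded at 2000–4000 cells/well and treated with 10 μM final compound, 0.1% DMSO, for 72 h at 37 °C, 5% CO2. Viability read by CellTiter-Glo. Inhibition ratio = 1 − Vsample/Vvehicle control; triplicate.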
A general note: Cellular ATP, detected with luciferase, serves as a proxy for viable cell number.

Test [2] deals with HUVEC. In words: Growth inhibition of HUVEC after 72 hrs by CellTiter-Glo assay. The test is classed as functional, cell-based. Particulars: Homo sapiens. The method, boiled down: as §1
In test [3] the test system is HUVEC. As to the kind of experiment: Growth inhibition of HUVEC at 10 uM after 72 hrs by CellTiter-Glo assay relative to control. Particulars: Homo sapiens, read-out: GI. Format: functional. In short, it runs like this: as §1
For test [4], the system named is MDA-MB-435. As to the kind of experiment: Growth inhibition of human MDA-MB-435 cells after 72 hrs by CellTiter-Glo assay. Format: functional, cell-based. The settings on record: MDA-MB-435, 72 h. The method, boiled down:
as §1

Test [5] concerns the target T1, Vascular endothelial growth factor receptor 2 (Homo sapiens, UniProt P35968). Particulars: at 10 µM.
Test [6] concerns the target T1, Vascular endothelial growth factor receptor 2.
Test [7] concerns the target Mitogen-activated protein kinase kinase kinase kinase 5 (Homo sapiens) (UniProt Q9Y4K4). As to the kind of experiment: Inhibition of human KHS at 0.5 uM relative to control.
For test [8], the target named is TRAF2 and NCK-interacting protein kinase (Homo sapiens) (UniProt Q9UKE5). In words: Inhibition of human TNIK at 0.5 uM relative to control.
For test [9], the target named is Ephrin type-A receptor 4 (Homo sapiens) (UniProt P54764). As to the kind of experiment: Inhibition of human EPHA4 at 0.5 uM relative to control.
The species entered for test [10] is Homo sapiens. In words: Inhibition of human PDGFR at 0.5 uM relative to control.
Test [11] deals with Vascular endothelial growth factor receptor 1 (Homo sapiens) (UniProt P17948). In words: Inhibition of human Flt1 at 0.5 uM relative to control.
Test [12] deals with Ephrin type-A receptor 2 (Homo sapiens) (UniProt P29317). In words: Inhibition of human EPHA2 at 0.5 uM relative to control.
The target of test [13] is Ephrin type-A receptor 3 (Homo sapiens) (UniProt P29320). As to the kind of experiment: Inhibition of human EPHA3 at 0.5 uM relative to control.
Test [14] concerns the target Receptor-type tyrosine-protein kinase FLT3 (Homo sapiens) (UniProt P36888). In words: Inhibition of human Flt3 at 0.5 uM relative to control.
Test [15] has as its target Ephrin type-A receptor 5 (Homo sapiens) (UniProt P54756). As to the kind of experiment: Inhibition of human EPHA5 at 0.5 uM relative to control.
In test [16] the target is STE20-like serine/threonine-protein kinase (Homo sapiens) (UniProt Q9H2G2). As to the kind of experiment: Inhibition of human SLK at 0.5 uM relative to control.
Test [17] deals with Ephrin type-A receptor 7 (Homo sapiens) (UniProt Q15375). As to the kind of experiment: Inhibition of human EPHA7 at 0.5 uM relative to control.
The target in test [18] is Ephrin type-A receptor 8 (Homo sapiens) (UniProt P29322). In words: Inhibition of human EPHA8 at 0.5 uM relative to control.
The target of test [19] is Tyrosine-protein kinase HCK (Homo sapiens) (UniProt P08631). As to the kind of experiment: Inhibition of human HCK at 0.5 uM relative to control.
The species named for test [20] is Homo sapiens. As to the kind of experiment: Inhibition of human DDR at 0.5 uM relative to control.
The target of test [21] is Vascular endothelial growth factor receptor 3 (Homo sapiens) (UniProt P35916). As to the kind of experiment: Inhibition of human Flt4 at 0.5 uM relative to control.

T1 sequence (P35968 whole entry): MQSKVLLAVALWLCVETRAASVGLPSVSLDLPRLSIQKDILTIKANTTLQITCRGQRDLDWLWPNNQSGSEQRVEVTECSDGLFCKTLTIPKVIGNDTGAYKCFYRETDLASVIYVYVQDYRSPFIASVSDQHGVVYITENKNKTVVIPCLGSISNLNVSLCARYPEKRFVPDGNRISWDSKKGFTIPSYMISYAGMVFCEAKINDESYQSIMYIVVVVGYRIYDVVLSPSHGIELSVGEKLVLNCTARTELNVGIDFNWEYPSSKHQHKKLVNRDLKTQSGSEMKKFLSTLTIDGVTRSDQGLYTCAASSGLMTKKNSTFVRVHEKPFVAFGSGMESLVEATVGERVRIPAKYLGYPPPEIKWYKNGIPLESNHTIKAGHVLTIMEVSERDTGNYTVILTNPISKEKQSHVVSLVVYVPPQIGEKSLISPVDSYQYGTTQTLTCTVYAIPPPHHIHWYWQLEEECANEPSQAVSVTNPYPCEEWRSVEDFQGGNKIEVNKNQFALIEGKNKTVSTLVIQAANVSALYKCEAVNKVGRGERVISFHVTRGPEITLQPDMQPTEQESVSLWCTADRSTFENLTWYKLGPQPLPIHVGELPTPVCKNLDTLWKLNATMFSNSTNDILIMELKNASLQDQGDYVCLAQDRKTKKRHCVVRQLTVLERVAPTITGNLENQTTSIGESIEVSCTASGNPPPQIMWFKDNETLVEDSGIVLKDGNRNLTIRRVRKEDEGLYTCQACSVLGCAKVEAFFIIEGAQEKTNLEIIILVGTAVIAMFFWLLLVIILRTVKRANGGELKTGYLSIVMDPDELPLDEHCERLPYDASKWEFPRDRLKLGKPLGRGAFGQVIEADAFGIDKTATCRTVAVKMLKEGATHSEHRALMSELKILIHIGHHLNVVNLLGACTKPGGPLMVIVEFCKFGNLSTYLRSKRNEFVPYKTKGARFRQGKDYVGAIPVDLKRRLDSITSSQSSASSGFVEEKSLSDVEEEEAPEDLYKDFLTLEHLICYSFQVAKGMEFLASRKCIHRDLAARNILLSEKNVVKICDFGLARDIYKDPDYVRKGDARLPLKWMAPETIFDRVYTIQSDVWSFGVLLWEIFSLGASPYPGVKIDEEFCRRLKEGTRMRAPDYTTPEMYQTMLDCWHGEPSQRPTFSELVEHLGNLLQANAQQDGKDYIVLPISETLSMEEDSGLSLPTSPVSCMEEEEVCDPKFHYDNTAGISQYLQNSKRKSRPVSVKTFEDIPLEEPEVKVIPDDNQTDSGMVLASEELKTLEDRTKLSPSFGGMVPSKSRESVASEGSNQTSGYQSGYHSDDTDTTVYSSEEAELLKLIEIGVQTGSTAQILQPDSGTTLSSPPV
Chain of Receptor-type tyrosine-protein kinase FLT3 (Homo sapiens) (P36888 whole entry): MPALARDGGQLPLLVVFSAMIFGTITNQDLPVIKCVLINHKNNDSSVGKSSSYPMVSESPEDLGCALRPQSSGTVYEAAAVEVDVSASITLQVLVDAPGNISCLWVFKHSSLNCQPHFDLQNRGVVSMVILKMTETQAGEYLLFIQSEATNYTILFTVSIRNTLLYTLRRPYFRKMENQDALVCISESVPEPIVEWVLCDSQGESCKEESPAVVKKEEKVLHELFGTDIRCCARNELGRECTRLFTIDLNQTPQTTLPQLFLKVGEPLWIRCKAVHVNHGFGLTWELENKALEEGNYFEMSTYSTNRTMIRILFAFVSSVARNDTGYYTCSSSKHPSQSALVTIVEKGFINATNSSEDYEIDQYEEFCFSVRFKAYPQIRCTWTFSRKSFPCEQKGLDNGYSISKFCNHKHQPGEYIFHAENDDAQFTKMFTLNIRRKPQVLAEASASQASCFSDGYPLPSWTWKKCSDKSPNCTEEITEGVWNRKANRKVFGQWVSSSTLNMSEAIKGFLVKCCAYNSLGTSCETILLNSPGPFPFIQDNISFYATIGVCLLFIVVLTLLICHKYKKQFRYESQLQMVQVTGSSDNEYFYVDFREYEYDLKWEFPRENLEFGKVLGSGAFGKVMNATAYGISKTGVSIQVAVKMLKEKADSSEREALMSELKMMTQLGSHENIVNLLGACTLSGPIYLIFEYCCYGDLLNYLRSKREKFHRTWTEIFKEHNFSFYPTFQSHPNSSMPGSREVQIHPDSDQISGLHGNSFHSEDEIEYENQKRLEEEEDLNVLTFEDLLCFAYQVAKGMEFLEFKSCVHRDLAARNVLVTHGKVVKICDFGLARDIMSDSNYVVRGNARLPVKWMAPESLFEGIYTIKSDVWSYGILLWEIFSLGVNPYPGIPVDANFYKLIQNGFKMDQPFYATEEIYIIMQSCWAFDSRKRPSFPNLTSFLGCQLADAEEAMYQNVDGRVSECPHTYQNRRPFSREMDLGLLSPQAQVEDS
Chain of Ephrin type-A receptor 7 (Homo sapiens) (Q15375 28-998 limits assumed): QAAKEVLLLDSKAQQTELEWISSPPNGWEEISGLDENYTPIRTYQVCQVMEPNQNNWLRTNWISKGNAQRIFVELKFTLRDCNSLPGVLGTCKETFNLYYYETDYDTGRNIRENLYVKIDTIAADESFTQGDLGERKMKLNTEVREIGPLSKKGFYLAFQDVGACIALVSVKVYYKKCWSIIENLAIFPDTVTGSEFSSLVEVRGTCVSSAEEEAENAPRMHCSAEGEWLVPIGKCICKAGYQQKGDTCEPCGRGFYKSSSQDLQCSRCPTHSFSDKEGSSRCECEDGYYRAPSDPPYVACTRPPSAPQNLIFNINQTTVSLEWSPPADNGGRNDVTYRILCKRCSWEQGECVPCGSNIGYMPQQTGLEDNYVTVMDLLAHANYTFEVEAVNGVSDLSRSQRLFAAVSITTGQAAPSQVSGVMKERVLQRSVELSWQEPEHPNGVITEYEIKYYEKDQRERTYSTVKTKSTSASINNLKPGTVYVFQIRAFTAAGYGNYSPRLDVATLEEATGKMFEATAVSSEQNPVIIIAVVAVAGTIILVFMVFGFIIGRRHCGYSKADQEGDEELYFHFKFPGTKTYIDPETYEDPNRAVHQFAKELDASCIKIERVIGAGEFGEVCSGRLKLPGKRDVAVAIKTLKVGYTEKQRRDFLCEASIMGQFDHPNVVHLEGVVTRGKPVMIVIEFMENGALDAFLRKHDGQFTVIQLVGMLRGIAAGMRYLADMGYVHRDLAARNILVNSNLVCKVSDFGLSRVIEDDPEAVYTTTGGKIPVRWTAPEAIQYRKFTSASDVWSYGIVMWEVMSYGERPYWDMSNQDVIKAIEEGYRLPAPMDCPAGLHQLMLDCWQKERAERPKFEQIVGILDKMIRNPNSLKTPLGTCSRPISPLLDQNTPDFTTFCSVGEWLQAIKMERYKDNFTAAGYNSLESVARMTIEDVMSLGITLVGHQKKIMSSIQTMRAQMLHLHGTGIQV
Chain of Ephrin type-A receptor 8 (Homo sapiens) (P29322 whole entry): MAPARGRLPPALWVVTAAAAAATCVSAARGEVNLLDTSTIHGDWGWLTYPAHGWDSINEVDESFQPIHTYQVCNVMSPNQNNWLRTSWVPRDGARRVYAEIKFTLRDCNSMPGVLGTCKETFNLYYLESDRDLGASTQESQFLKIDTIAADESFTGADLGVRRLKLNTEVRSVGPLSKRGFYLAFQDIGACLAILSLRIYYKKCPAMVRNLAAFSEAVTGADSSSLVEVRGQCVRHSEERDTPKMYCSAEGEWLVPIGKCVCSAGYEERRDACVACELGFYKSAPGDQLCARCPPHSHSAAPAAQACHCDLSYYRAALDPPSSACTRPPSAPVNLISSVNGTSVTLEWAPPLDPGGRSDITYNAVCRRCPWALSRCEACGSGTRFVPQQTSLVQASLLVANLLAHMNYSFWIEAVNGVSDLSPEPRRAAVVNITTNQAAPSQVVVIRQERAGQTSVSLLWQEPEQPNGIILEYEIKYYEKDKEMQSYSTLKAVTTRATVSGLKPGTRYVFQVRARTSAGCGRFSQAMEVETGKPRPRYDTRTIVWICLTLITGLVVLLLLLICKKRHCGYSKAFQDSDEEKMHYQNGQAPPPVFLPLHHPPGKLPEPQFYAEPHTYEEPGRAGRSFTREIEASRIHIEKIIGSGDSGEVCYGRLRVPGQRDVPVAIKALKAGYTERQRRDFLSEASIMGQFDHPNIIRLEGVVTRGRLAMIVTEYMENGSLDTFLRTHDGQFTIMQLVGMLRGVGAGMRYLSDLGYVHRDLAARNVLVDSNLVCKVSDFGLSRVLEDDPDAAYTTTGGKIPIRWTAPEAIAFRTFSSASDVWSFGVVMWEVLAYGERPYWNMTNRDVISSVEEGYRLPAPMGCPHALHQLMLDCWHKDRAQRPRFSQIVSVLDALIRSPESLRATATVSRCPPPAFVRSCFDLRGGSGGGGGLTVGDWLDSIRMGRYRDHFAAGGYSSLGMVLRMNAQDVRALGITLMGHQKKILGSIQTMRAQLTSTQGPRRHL
Chain of Tyrosine-protein kinase HCK (Homo sapiens) (P08631 2-526 limits assumed): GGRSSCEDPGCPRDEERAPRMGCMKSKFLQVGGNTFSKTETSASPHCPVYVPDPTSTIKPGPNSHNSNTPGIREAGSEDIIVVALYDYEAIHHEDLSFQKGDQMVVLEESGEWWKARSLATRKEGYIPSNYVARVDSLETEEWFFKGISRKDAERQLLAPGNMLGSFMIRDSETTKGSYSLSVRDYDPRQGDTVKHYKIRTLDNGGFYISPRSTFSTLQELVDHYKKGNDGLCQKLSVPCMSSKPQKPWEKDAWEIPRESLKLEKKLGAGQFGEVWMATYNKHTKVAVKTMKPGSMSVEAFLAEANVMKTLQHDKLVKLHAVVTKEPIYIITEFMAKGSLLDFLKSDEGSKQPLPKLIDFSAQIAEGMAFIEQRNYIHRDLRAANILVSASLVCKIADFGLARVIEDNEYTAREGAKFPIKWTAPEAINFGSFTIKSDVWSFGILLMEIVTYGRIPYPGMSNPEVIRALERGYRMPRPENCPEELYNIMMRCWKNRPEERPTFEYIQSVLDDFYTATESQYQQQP

For the molecule `COc1cc2ncnc(Oc3ccc(NC(=O)Nc4cnn(C(C)C)c4)c4ccccc34)c2cc1OC`, the inhibition of growth at 10 µM in the test with MDA-MB-435 [1] amounted to 27.7%; in the test with A-431, 49.9%; with HUVEC [3], 93.6%. Further, in the test with HUVEC [2], the IC50 is 630 nM.
As to `CNC(=O)c1cc(Oc2ccc(NC(=O)Nc3ccc(Cl)c(C(F)(F)F)c3)cc2)ccn1` [SORAFENIB], the values for the inhibition of growth at 10 µM in the test with MDA-MB-435 [1], with A-431 and in the test with HUVEC [3] were 91.9%, 68.9% and 84.7%, respectively. Besides, the values for the IC50 in the test on HUVEC [2] and in the test on MDA-MB-435 [4] were 1490 nM and 2110 nM, respectively.
Take `COc1cc2ncnc(Oc3ccc(NC(=O)NC4CC4)c4ccccc34)c2cc1OC`: the inhibition of growth at 10 µM in the test on MDA-MB-435 [1] was found to be 1.48%; with A-431, 15.1%; with HUVEC [3], 63.9%.
In the same order, the values of `COc1cc2ncnc(Oc3ccc(NC(=O)Nc4ccc(Cl)c(C(F)(F)F)c4)c4cccnc34)c2cc1OC` are 44.3%, 21% and 51.5%.
Turning to `COc1cc2ncnc(Oc3ccc(NC(=O)Nc4ccc(Cl)c(C(F)(F)F)c4)c4ccccc34)c2cc1OC`, the inhibition of growth at 10 µM in the test with MDA-MB-435 [1] worked out at 95.1%; in the test on A-431, 14.9%; in the test on HUVEC [3], 82.9%. The IC50 in the test on HUVEC [2] was 2970 nM; in the test with MDA-MB-435 [4], 3790 nM.
Consider `COc1cc2ncnc(Oc3ccc(NC(=O)Nc4cccc(C(F)(F)F)c4)c4ccccc34)c2cc1OC`, for which the inhibition of growth at 10 µM in the test on MDA-MB-435 [1] was 24.5%; in the test with A-431, -4.51%; in the test with HUVEC [3] it was 66.8%. In addition, the inhibition in test [5] came out at 99%. In test [6], this molecule had an IC50 of 28.8 nM.
In the case of `CCN(CC)CCNC(=O)c1c(C)[nH]c(/C=C2\C(=O)Nc3ccc(F)cc32)c1C`, the inhibition entry (in test [7]; in test [8]; in test [9]; in the test filed under Homo sapiens [10]; in [11]; in test [12]) was “Active” in each case. In addition, the inhibition result in test [13], in test [14], in [15], in test [16], in test [17] and in [18] was “Active” throughout. Moreover, the inhibition result (in test [19]; in the test listed under Homo sapiens [20]; in test [21]) was “Active” in each case.
As for `COc1cc2ncnc(Oc3ccc(NS(=O)(=O)c4ccccc4)c4ccccc34)c2cc1OC`, the inhibition in test [5] turned out to be 44.3%. The same molecule yielded an IC50 in test [6] greater than 10000 nM.
For `COc1cc2ncnc(Oc3ccc(NC(=O)Nc4cc(C)on4)c4ccccc34)c2cc1OC`, the inhibition of growth at 10 µM with MDA-MB-435 [1] is 0.23%; in the test on A-431, -1.52%; in the test with HUVEC [3], 61.9%.

What is called IC50 is the midpoint of a concentration-inhibition curve. High values mean a need for much substance, low ones inhibition by little substance. The term inhibition denotes the drop in the measured response relative to a control, in per cent.
